Drawing on ChEMBL document CHEMBL3621067, “Antihyperlipidemic morpholine derivatives with antioxidant activity: An investigation of the aromatic substitution” (Bioorg Med Chem, 2015), this text covers IC50, inhibition and inhibition in vivo for 18 compounds.

The test system of one assay is Liver. Description: Antioxidant activity in rat heat-inactivated rat hepatic microsomes assessed as inhibition of TBAR level incubated for 45 mins by spectrophotometry. Format: functional. Particulars: 0.75 h. The method in brief:
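Heat-inactivated liver microsomes from untreated rats (2.5 mg protein/mL, 4 mM fatty acid residues) with 0.2 mM ascorbic acid in Tris–HCl/KCl (50/150 mM, pH 7.4); compounds in DMSO, 10 μM to 1 mM. Incubated at 37 °C for 45 min; TBAR read at 535 against 600 nm. Run in duplicate; IC50 is the mean concentration giving 50% inhibition of control peroxidation.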

Assay [1] concerns the target T1, Squalene synthase (Rattus norvegicus) (UniProt Q02769).
T1 sequence (whole entry): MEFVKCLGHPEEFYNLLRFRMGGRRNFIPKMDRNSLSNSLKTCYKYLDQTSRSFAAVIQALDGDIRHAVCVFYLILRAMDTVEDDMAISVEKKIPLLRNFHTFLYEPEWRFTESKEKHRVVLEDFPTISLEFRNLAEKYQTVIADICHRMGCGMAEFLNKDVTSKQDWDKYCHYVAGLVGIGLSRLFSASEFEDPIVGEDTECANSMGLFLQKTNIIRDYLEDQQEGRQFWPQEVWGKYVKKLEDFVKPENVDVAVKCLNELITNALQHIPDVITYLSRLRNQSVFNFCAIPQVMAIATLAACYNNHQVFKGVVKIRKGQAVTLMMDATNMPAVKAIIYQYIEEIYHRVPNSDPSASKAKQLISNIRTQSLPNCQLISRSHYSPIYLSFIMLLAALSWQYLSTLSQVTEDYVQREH
Description: Inhibition of squalene synthase in rat liver microsomes assessed as reduction in conversion of [3H]farnesyl pyrophosphate to squalene at 10 uM […] by liquid scintillation counting method.

Assay [2] concerns Rattus norvegicus. Briefly: Antihyperlipidemic activity in Triton WR1339-induced hyperlipidemic rat assessed as reduction in plasma total cholesterol at 56 umol/kg, ip dosed 1 hr after Triton WR1339 challenge and measured 24 hrs post dose relative to control. Format: functional. The procedure, abridged:
(§1)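 Rats given Triton WR1339 to induce acute hyperlipidemia, established 24 h later; compounds given ip at 56 μmol/kg. Animals held at 22 °C on a 12 h light/dark cycle with free chow and water. Plasma lipids measured in duplicate; values are the mean of 8–10 rats per compound, expressed as % decrease versus hyperlipidemic controls; significance by Student's test.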

For assay [3], the system named is Rattus norvegicus. Description: Antihyperlipidemic activity in Triton WR1339-induced hyperlipidemic rat assessed as reduction in plasma triglyceride level at 56 umol/kg, ip dosed 1 hr after Triton WR1339 challenge and measured 24 hrs post dose relative to control. Type of assay: functional. The procedure, abridged: as §1
For assay [4], the target named is T1, Squalene synthase (Rattus norvegicus). Description: Inhibition of squalene synthase in rat liver microsomes assessed as reduction in conversion of [3H]farnesyl pyrophosphate to squalene at 50 uM incubated for 30 mins by liquid scintillation counting. The procedure, abridged:
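Rat liver microsomes (18 μg protein/mL) in 50 mM phosphate, pH 7.4, with 10 mM MgCl2 and 0.5 mM NADPH; compounds in ethanol. Preincubated 10 min at 37 °C, then started with [3H]FPP (0.5 μM, 0.27 Ci/mmol) for 10 min at 37 °C. Stopped with 15% ethanolic KOH, heated 65 °C for 30 min, extracted into petroleum ether, and squalene counted by scintillation. Run in duplicate.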

The test system of assay [5] is Rattus norvegicus. Description: Antihypercholesterolemic activity in Triton WR1339-induced hyperlipidemic rat assessed as reduction in plasma LDL-C level at 56 umol/kg, ip dosed 1 hr after Triton WR1339 challenge and measured 24 hrs post dose relative to control. Type of assay: functional. The procedure, abridged:
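Rats, housed at 22 °C on a 12 h light/dark cycle with free chow and water, given Triton WR1339 to induce acute hyperlipidemia (established 24 h later). Compound given ip at 56 μmol/kg. Plasma LDL measured in duplicate and expressed as % decrease versus hyperlipidemic controls; mean of 8–10 rats per compound.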

The target in a further assay is T2, Squalene synthase (Rattus norvegicus, UniProt Q02769).
T2 sequence (Q02769 whole entry): T1 sequence (whole entry)
Description: Inhibition of squalene synthase in rat liver microsomes assessed as reduction in conversion of [3H]farnesyl pyrophosphate to squalene incubated for 30 mins by liquid scintillation counting.

Each structure is given as a SMILES string.

By IC50 is commonly meant the concentration that gives 50% inhibition. For orientation: inhibition means the share of the control response that was lost under treatment. The inhibition in vivo is the change of the read-out against control, counted positive when it falls. On to `CN1CCOC(O)(c2ccc(-c3ccc([N+](=O)[O-])cc3)cc2)C1` (stereo unspecified), for which, in the assay on Liver, the 50% inhibitory concentration (IC50) came to 73 µM. Besides, the inhibition in assay [1] was 29%. The results for the inhibition in vivo at 56 µmol/kg in the assay with Rattus norvegicus [2] and in the assay with Rattus norvegicus [3] were 41% and 44%, respectively.
As for `CN1CC(O)(c2ccc(-c3ccc(C(C)(C)C)cc3)cc2)OC2CCCCC21` (stereo unspecified), the IC50 in the assay on Liver turned out to be 214 µM. Also, the inhibition in assay [1] is 67%. Besides, the inhibition in vivo at 56 µmol/kg with Rattus norvegicus [2] was 17%; in the assay on Rattus norvegicus [3], 15%.
Consider `CN1CC(O)(c2ccc(-c3nccs3)cc2)OC2CCCCC21` (stereo unspecified), for which the inhibition in assay [4] is 29%.
In the case of `CN1CCOC(O)(c2ccc(-c3ccc(C(C)(C)C)cc3)cc2)C1` (stereo unspecified), in the assay on Liver, the IC50 came to 91 µM. For the same compound, the inhibition in assay [1] came out at 61%. Besides, the results for the inhibition in vivo at 56 µmol/kg with Rattus norvegicus [2] and with Rattus norvegicus [3] were 45% and 47%, respectively.
For the compound `O=[N+]([O-])c1ccc(-c2ccc(C3(O)CN4CCCCC4CO3)cc2)cc1` (stereo unspecified), the half-inhibitory concentration (IC50) in the assay with Liver turned out to be 539 µM. For the same compound, the inhibition in assay [1] came to 43%. Besides, the inhibition in vivo at 56 µmol/kg in the assay with Rattus norvegicus [2] came out at 59%; with Rattus norvegicus [3], 31%.
With `CN1CC(O)(c2ccc(-c3ccc(O)cc3)cc2)OC2CCCCC21` (stereo unspecified), in the assay on Liver, the IC50 was 135 µM. In assay [1], the inhibition turned out to be 61%. For the same compound, the inhibition in vivo at 56 µmol/kg in the assay with Rattus norvegicus [2] was found to be 54%; with Rattus norvegicus [3] it was 48%.
With `CN1CC(O)(c2ccc(-c3ccc([N+](=O)[O-])cc3)cc2)OC2CCCCC21` (stereo unspecified), the IC50 with Liver was 57 µM. The values for the inhibition in vivo at 56 µmol/kg in the assay on Rattus norvegicus [2] and in the assay on Rattus norvegicus [3] were 62% and 20%, respectively.
On to `OC1(c2ccc3c(ccc4ccccc43)c2)CN2CCCCC2CO1` (stereo unspecified), for which the half-maximal inhibitory concentration (IC50) amounted to 198 µM in the assay with Liver and 0.7 µM at Squalene synthase. Moreover, the inhibition in assay [1] is 87%. The inhibition in vivo at 56 µmol/kg with Rattus norvegicus [2] turned out to be 40%; in the assay on Rattus norvegicus [5], 53%; in the assay with Rattus norvegicus [3], 66%.
Turning to `CC(C)(C)c1ccc(-c2ccc(C3(O)CN4CCCCC4CO3)cc2)cc1` (stereo unspecified), the concentration for half-maximal inhibition (IC50) in the assay on Liver amounted to 410 µM. Moreover, the inhibition in assay [1] is 40%. Further, the inhibition in vivo at 56 µmol/kg in the assay with Rattus norvegicus [2] was 64%; in the assay with Rattus norvegicus [3] it was 59%.
In the same order, the values of `Oc1ccc(-c2ccc(C3(O)CN4CCCCC4CO3)cc2)cc1` (stereo unspecified) are 134 µM, 7%, 40% and 43%.
On to `CN1CC(O)(c2ccc3c(ccc4ccccc43)c2)OC2CCCCC21` (stereo unspecified), for which the concentration for half-maximal inhibition (IC50) turned out to be 191 µM in the assay on Liver and 5.5 µM at Squalene synthase. The inhibition in assay [1] is 76%. Also, the figures for the inhibition in vivo at 56 µmol/kg in the assay with Rattus norvegicus [2], with Rattus norvegicus [5] and with Rattus norvegicus [3] were 49%, 20% and 59%, respectively.
`OC1(c2ccc(-c3nccs3)cc2)CN2CCCCC2CO1` (stereo unspecified): the IC50 in the assay on Liver worked out at 1000 µM. The inhibition in assay [4] was determined as 35%. The inhibition in vivo at 56 µmol/kg in the assay with Rattus norvegicus [2] was determined as 21%; in the assay on Rattus norvegicus [3] it was 58%.
Take `CCC(C)(C)C(=O)O[C@H]1C[C@@H](C)C=C2C=C[C@H](C)[C@H](CC[C@@H]3C[C@@H](O)CC(=O)O3)[C@H]21` [SIMVASTATIN]: the results for the inhibition in vivo at 56 µmol/kg with Rattus norvegicus [2], in the assay with Rattus norvegicus [5] and in the assay with Rattus norvegicus [3] were 75%, 70% and 0%, respectively.
Regarding `CN1CC(O)(c2ccc(C3CCCCC3)cc2)OC2CCCCC21` (stereo unspecified), the IC50 was 180 µM in the assay on Liver and 42 µM at Squalene synthase. Further, the inhibition in assay [1] was 18%. The inhibition in vivo at 56 µmol/kg in the assay on Rattus norvegicus [2] worked out at 51%; with Rattus norvegicus [5], 23%; with Rattus norvegicus [3], 20%.
Regarding `CN1CCOC(O)(c2ccc(C3CCCCC3)cc2)C1` (stereo unspecified), the half-maximal inhibitory concentration (IC50) in the assay on Liver is 190 µM; at Squalene synthase, more than 100 µM. Further, the inhibition in assay [1] was 0%. Moreover, the inhibition in vivo at 56 µmol/kg in the assay with Rattus norvegicus [2] amounted to 44%; in the assay with Rattus norvegicus [5], 36%; with Rattus norvegicus [3], 34%.
As to `CN1CCOC(O)(c2ccc3c(ccc4ccccc43)c2)C1` (stereo unspecified), the concentration for half-maximal inhibition (IC50) in the assay with Liver turned out to be 174 µM; at Squalene synthase, 8.8 µM. Further, the inhibition in assay [1] came to 48%. In addition, the results for the inhibition in vivo at 56 µmol/kg in the assay on Rattus norvegicus [2], with Rattus norvegicus [5] and in the assay on Rattus norvegicus [3] were 58%, 52% and 69%, respectively.
For the compound `CN1CCOC(O)(c2ccc(-c3nccs3)cc2)C1` (stereo unspecified), the inhibition in assay [4] came to 30%.
Regarding `OC1(c2ccc(C3CCCCC3)cc2)CN2CCCCC2CO1` (stereo unspecified), the concentration for half-maximal inhibition (IC50) in the assay with Liver was determined as 700 µM; on Squalene synthase, 80 µM. Besides, the inhibition in assay [1] stood at 9%. Also, the inhibition in vivo at 56 µmol/kg with Rattus norvegicus [2] was 80%; in the assay on Rattus norvegicus [5], 62%; in the assay on Rattus norvegicus [3], 70%.
